≈ marks a conversion by molar mass, not a printed value.
Columns and labels:
Bacteroides fragilis [1] = test: In vitro antimicrobial activity against anaerobic bacteria bacteroides fragilis 1877; assay type: functional
Staphylococcus aureus [2] = test: In vitro antimicrobial activity against aerobic bacteria Staphylococcus aureus V140,; assay type: functional
Bacteroides fragilis [3] = test: In vitro antimicrobial activity against anaerobic bacteria bacteroides fragilis 111; assay type: functional
Streptococcus pyogenes [4] = test: In vivo effective dose against experimental infections in rodent caused by Streptococcus pyogenes C203 when administered sc; assay type: functional
Haemophilus influenzae [5] = test: In vitro antimicrobial activity against Haemophilus influenzae.; assay type: functional
Streptococcus [6] = test: In vitro antimicrobial activity against aerobic bacteria Streptococcus D 2041; assay type: functional
[7] = system: Staphylococcus epidermidis; test: In vitro antimicrobial activity against aerobic bacteria Streptococcus epi 222; assay type: functional
Streptococcus [8] = test: In vitro antimicrobial activity against aerobic bacteria Streptococcus B 5; assay type: functional
[9] = system: Staphylococcus epidermidis; test: In vitro antimicrobial activity against aerobic bacteria Streptococcus epi 270; assay type: functional
Bacteroides fragilis [10] = test: In vitro antimicrobial activity against anaerobic bacteria bacteroides fragilis 1936B,; assay type: functional
Streptococcus pyogenes [11] = test: In vitro antimicrobial activity against Streptococcus pyogenes C203; assay type: functional
[12] = system: Bacteroides thetaiotaomicron; test: In vitro antimicrobial activity against anaerobic bacteria bacteroides thetaiotaomicron 1438; assay type: functional
Streptococcus pyogenes [13] = test: Effective dose against Streptococcus pyogenes administered orally; assay type: functional; settings: po
Outline: (§1)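 Mouse protection test: infected mice were dosed twice, at 1 and 5 h postinfection, either subcutaneously or orally. […] The result is expressed as ED50 in mg/kg × 2.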

[14] = In vitro antimicrobial activity against anaerobic bacteria peptostreptococcus intermedius 1264; assay type: functional
Collinsella aerofaciens = test: In vitro antimicrobial activity against anaerobic bacteria aerofaciens 1235; assay type: functional
Chlamydia trachomatis = test: In vitro antimicrobial activity against chlamydia trachomatis.; assay type: functional
Streptococcus [15] = test: In vitro antimicrobial activity against aerobic bacteria Streptococcus C 24; assay type: functional
Staphylococcus aureus [16] = test: In vitro antimicrobial activity against Staphylococcus aureus X1; assay type: functional
[17] = system: Peptoniphilus asaccharolyticus; test: In vitro antimicrobial activity against anaerobic bacteria peptococcus asaccharolyticus 1302; assay type: functional
Haemophilus influenzae [18] = test: In vitro antimicrobial activity against aerobic bacteria Haemophilus influenzae 465; assay type: functional
[19] = system: Prevotella melaninogenica; test: In vitro antimicrobial activity against anaerobic bacteria bacteroides melaninogenicus 2736; assay type: functional
[20] = system: Prevotella melaninogenica; test: In vitro antimicrobial activity against anaerobic bacteria bacteroides melaninogenicus 1856,; assay type: functional
Streptococcus [21] = test: In vitro antimicrobial activity against aerobic bacteria Streptococcus D 9960; assay type: functional
Staphylococcus aureus [22] = test: In vitro antimicrobial activity against aerobic bacteria Staphylococcus aureus 513E; assay type: functional
Streptococcus pyogenes [23] = test: Antimicrobial activity against Streptococcus pyogenes C203; assay type: functional
Staphylococcus aureus [24] = test: In vitro antimicrobial activity against aerobic bacteria Staphylococcus aureus X400; assay type: functional
Streptococcus [25] = test: In vitro antimicrobial activity against aerobic bacteria Streptococcus G Kruder; assay type: functional; settings: Streptococcus; read-out: MIC
Eikenella corrodens = test: In vitro antimicrobial activity against anaerobic bacteria bacteroides corrodens 1874; assay type: functional
Haemophilus influenzae [26] = test: In vitro antimicrobial activity against aerobic bacteria Haemophilus influenzae 76; assay type: functional
[27] = system: Peptostreptococcus anaerobius; test: In vitro antimicrobial activity against anaerobic bacteria eubacterium peptostreptococcus anaerobius 1428,; assay type: functional
Fusobacterium = test: In vitro antimicrobial activity against anaerobic bacteria fusobacterium symbiosum 1470; assay type: functional
[28] = system: Fusobacterium necrophorum; test: In vitro antimicrobial activity against anaerobic bacteria usobacterium necrophorum 6054A; assay type: functional
Streptococcus pneumoniae [29] = test: In vitro antimicrobial activity against aerobic bacteria Streptococcus pneumoniae B1-438; assay type: functional, streptococcus pneum
Anaerococcus prevotii = test: In vitro antimicrobial activity against anaerobic bacteria peptococcus prevoti 1281; assay type: functional
Streptococcus pyogenes [30] = test: Effective dose against Streptococcus pyogenes C203 when administered sc; assay type: functional; outline: as §1
[31] = system: Haemophilus parainfluenzae; test: In vitro antimicrobial activity against aerobic bacteria Haemophilus parainfluenzae 9796; assay type: functional
Cutibacterium acnes = test: In vitro antimicrobial activity against anaerobic bacteria propionibacterium acnes 79; assay type: functional
Streptococcus [32] = test: In vitro antimicrobial activity against aerobic bacteria Streptococcus D 8043; assay type: functional
Streptococcus pneumoniae [33] = test: In vitro antimicrobial activity against Streptococcus pneumoniae; assay type: functional
Staphylococcus aureus [34] = test: In vitro antimicrobial activity against aerobic bacteria Staphylococcus aureus V41; assay type: functional
Clostridioides difficile = test: In vitro antimicrobial activity against anaerobic bacteria Clostridium difficile 2994; assay type: functional
[35] = system: Staphylococcus epidermidis; test: In vitro antimicrobial activity against Staphylococcus epidermidis EPI1; assay type: functional
Streptococcus pyogenes [36] = test: In vivo effective dose against experimental infections in rodent caused by Streptococcus pyogenes C203 when administered orally; assay type: functional; settings: po
Streptococcus sanguinis = test: In vitro antimicrobial activity against aerobic bacteria Streptococcus sanguis MX132; assay type: functional
Haemophilus influenzae [37] = test: In vitro antimicrobial activity against aerobic bacteria Haemophilus influenzae MX366,; assay type: functional
Streptococcus [38] = test: In vitro antimicrobial activity against aerobic bacteria Streptococcus B 8; assay type: functional
Clostridium septicum = test: In vitro antimicrobial activity against anaerobic bacteria clostridium septicum 1128; assay type: functional
Phocaeicola vulgatus = test: In vitro antimicrobial activity against anaerobic bacteria bacteroides vulgatus 1211; assay type: functional
Enterococcus faecium = test: In vitro antimicrobial activity against Streptococcus faecium X66; assay type: functional, streptococcus fae-cium
Staphylococcus aureus [39] = test: In vitro antimicrobial activity against aerobic bacteria Staphylococcus aureus V135; assay type: functional
Clostridium perfringens = test: In vitro antimicrobial activity against anaerobic bacteria clostridium perfringens 81,; assay type: functional
Streptococcus viridans = test: In vitro antimicrobial activity against aerobic bacteria Streptococcus viridans 9943; assay type: functional

CC[C@H]1OC(=O)C[C@@H](O)[C@H](C)[C@@H](O[C@@H]2O[C@H](C)[C@@H](O[C@H]3C[C@@](C)(O)[C@@H](O)[C@H](C)O3)[C@H](N(C)C)[C@H]2O)[C@@H](CC=O)C[C@@H](C)C(=O)/C=C/C(C)=C/[C@@H]1CO[C@@H]1O[C@H](C)[C@@H](O)[C@@H](OC)[C@H]1OC [TYLOSIN]
MIC (Bacteroides fragilis [1]): 1 µg/mL (≈ 1.09 µM) | MIC (Staphylococcus aureus [2]): 1 µg/mL (≈ 1.09 µM) | MIC (Bacteroides fragilis [3]): 0.5 µg/mL (≈ 0.546 µM) | ED50 (Streptococcus pyogenes [4]): 1.3 mg/kg | MIC (Haemophilus influenzae [5]): 16 µg/mL (≈ 17.5 µM) | MIC (Streptococcus [6]): 1 µg/mL (≈ 1.09 µM) | MIC [7]: 0.25 µg/mL (≈ 0.273 µM) | MIC (Streptococcus [8]): 1 µg/mL (≈ 1.09 µM) | MIC [9]: > 128 µg/mL | MIC (Bacteroides fragilis [10]): 1 µg/mL (≈ 1.09 µM) | MIC (Streptococcus pyogenes [11]): 0.25 µg/mL (≈ 0.273 µM) | MIC [12]: 1 µg/mL (≈ 1.09 µM) | ED50 (Streptococcus pyogenes [13]): 0.5 mg/kg | MIC [14]: 0.5 µg/mL (≈ 0.546 µM) | MIC (Collinsella aerofaciens): 0.12 µg/mL (≈ 0.131 µM) | MIC (Chlamydia trachomatis): 0.25 µg/mL (≈ 0.273 µM) | MIC (Streptococcus [15]): 0.25 µg/mL (≈ 0.273 µM) | MIC (Staphylococcus aureus [16]): 0.5 µg/mL (≈ 0.546 µM) | MIC [17]: 0.06 µg/mL (≈ 0.0655 µM) | MIC (Haemophilus influenzae [18]): 32 µg/mL (≈ 34.9 µM) | MIC [19]: < 0.03 µg/mL | MIC [20]: 0.25 µg/mL (≈ 0.273 µM) | MIC (Streptococcus [21]): 1 µg/mL (≈ 1.09 µM) | MIC (Staphylococcus aureus [22]): 1 µg/mL (≈ 1.09 µM) | MIC (Streptococcus pyogenes [23]): 0.25 µg/mL (≈ 0.273 µM) | MIC (Staphylococcus aureus [24]): 1 µg/mL (≈ 1.09 µM) | MIC (Streptococcus [25]): 0.25 µg/mL (≈ 0.273 µM) | MIC (Eikenella corrodens): 1 µg/mL (≈ 1.09 µM) | MIC (Haemophilus influenzae [26]): 16 µg/mL (≈ 17.5 µM) | MIC [27]: 8 µg/mL (≈ 8.73 µM) | MIC (Fusobacterium): < 0.03 µg/mL | MIC [28]: 0.5 µg/mL (≈ 0.546 µM) | MIC (Streptococcus pneumoniae [29]): > 128 µg/mL | MIC (Anaerococcus prevotii): 8 µg/mL (≈ 8.73 µM) | ED50 (Streptococcus pyogenes [30]): 0.5 mg/kg | MIC [31]: 16 µg/mL (≈ 17.5 µM) | MIC (Cutibacterium acnes): 0.5 µg/mL (≈ 0.546 µM) | MIC (Streptococcus [32]): 1 µg/mL (≈ 1.09 µM) | MIC (Streptococcus pneumoniae [33]): 0.25 µg/mL (≈ 0.273 µM) | MIC (Staphylococcus aureus [34]): 1 µg/mL (≈ 1.09 µM) | MIC (Clostridioides difficile): 1 µg/mL (≈ 1.09 µM) | MIC [35]: 1 µg/mL (≈ 1.09 µM) | ED50 (Streptococcus pyogenes [36]): 42 mg/kg | MIC (Streptococcus sanguinis): 0.5 µg/mL (≈ 0.546 µM) | MIC (Haemophilus influenzae [37]): 16 µg/mL (≈ 17.5 µM) | MIC (Streptococcus [38]): 1 µg/mL (≈ 1.09 µM) | MIC (Clostridium septicum): 0.5 µg/mL (≈ 0.546 µM) | MIC (Phocaeicola vulgatus): 1 µg/mL (≈ 1.09 µM) | MIC (Enterococcus faecium): 2 µg/mL (≈ 2.18 µM) | MIC (Staphylococcus aureus [39]): 1 µg/mL (≈ 1.09 µM) | MIC (Clostridium perfringens): 0.25 µg/mL (≈ 0.273 µM) | MIC (Streptococcus viridans): > 128 µg/mL

Source: ChEMBL document CHEMBL1124186, “Synthesis and evaluation of tylosin-related macrolides modified at the aldehyde function: a new series of orally effective antibiotics” (1988)
